Experimental data as given in ChEMBL document CHEMBL1629552, “In vitro and in vivo treatments of echinococcus protoscoleces and metacestodes with artemisinin and artemisinin derivatives” (Antimicrob Agents Chemother, 2008).
The source made the active and inactive calls. The rule behind the calls is not given here.

Assays:
[1] = species on record: Mus musculus; assay: Toxicity against Echinococcus multilocularis -infected in BALB/c mouse assessed as adverse effect; format: organism-based; details: in vivo
[2] = tested on: Echinococcus multilocularis; assay: Antimicrobial activity against Echinococcus multilocularis -infected in BALB/c mouse assessed as parasite weight at 200 mg/kg body weight intragastrically administered 8 weeks post-infecion (reference value: 5.71+/-1.79 g); format: functional; details: route intragastric
[3] = tested on: Echinococcus multilocularis; assay: Antimicrobial activity against Echinococcus multilocularis metacestode assessed as loss of multicellular structure of germinal layer by transmission electron microscopy; format: functional, organism-based
[4] = tested on: Echinococcus granulosus; assay: Antimicrobial activity against Echinococcus granulosus protoscoleces assessed as reduction in protoscoleces viability at 10 uM by trypan blue exclusion assay; format: functional
Procedure, shortened: (§1)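 E. granulosus protoscoleces were isolated and kept in vitro per earlier work. Compounds from 10 mM DMSO stocks were added at 4, 10 and 40 μM, with nitazoxanide as positive control and DMSO as solvent control. Viability was scored microscopically by trypan blue exclusion over days of culture. The experiment was repeated three times.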

[5] = tested on: Echinococcus granulosus; assay: Antimicrobial activity against Echinococcus granulosus protoscoleces assessed as reduction in protoscoleces viability at 40 uM by trypan blue exclusion assay; format: functional; procedure, shortened: as §1
[6] = tested on: Echinococcus multilocularis; assay: Antimicrobial activity against Echinococcus multilocularis metacestode assessed as increase in alkaline phosphatase activity at 40 uM within 4 days; format: functional, organism-based
Procedure, shortened: (§2)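 In vitro-cultured E. multilocularis metacestode vesicles were treated for 12 days with compounds at 40 μM (10 mM DMSO stocks). Albendazole was the positive control and matching DMSO the negative control. Culture supernatant was sampled daily and stored at −20°C, and parasite alkaline phosphatase (EmAP) activity was assayed at the time points shown.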

[7] = tested on: Echinococcus multilocularis; assay: Antimicrobial activity against Echinococcus multilocularis metacestode assessed as increase in alkaline phosphatase activity at 40 uM
[8] = tested on: Echinococcus granulosus; assay: Antimicrobial activity against Echinococcus granulosus metacestode assessed as loss of multicellular structure of germinal layer by transmission electron microscopy; format: functional
[9] = tested on: Echinococcus granulosus; assay: Antimicrobial activity against Echinococcus granulosus protoscoleces assessed as reduction in protoscoleces viability at 40 uM upto 2 days by trypan blue exclusion assay; format: functional; procedure, shortened: as §1
[10] = tested on: Echinococcus granulosus; assay: Antimicrobial activity against Echinococcus granulosus protoscoleces assessed as reduction in protoscoleces viability at 40 uM after 6 days by trypan blue exclusion assay; format: functional; procedure, shortened: as §1
[11] = tested on: Echinococcus multilocularis; assay: Antimicrobial activity against Echinococcus multilocularis metacestode assessed as increase in alkaline phosphatase activity at 40 uM after 8 days; format: functional, organism-based; procedure, shortened: as §2

| SMILES | Activity [1] | Activity [2] [g] | Activity [3] | Activity [4] | Activity [5] | Activity [6] | Activity [7] | Activity [8] | Activity [9] | Activity [10] [%] | Activity [11] |
| --- | --- | --- | --- | --- | --- | --- | --- | --- | --- | --- | --- |
| C[C@H]1[C@H](OC(=O)CCC(=O)O)O[C@@H]2O[C@@]3(C)CC[C@H]4[C@H](C)CC[C@@H]1[C@@]24OO3 [ARTESUNATE] | Non-toxic | 4.6 | Active | inactive | Active | Active | inactive | Active | – | – | – |
| CCCSc1ccc2[nH]c(NC(=O)OC)nc2c1 [ALBENDAZOLE] | – | 2.96 | – | – | – | – | – | – | – | – | – |
| C[C@@H]1CC[C@H]2[C@@H](C)C(=O)O[C@@H]3O[C@@]4(C)CC[C@@H]1[C@]32OO4 | – | – | – | – | inactive | inactive | inactive | – | – | – | – |
| C[C@H]1[C@@H](O)O[C@@H]2O[C@@]3(C)CC[C@H]4[C@H](C)CC[C@@H]1[C@@]24OO3 [ARTENIMOL] | Non-toxic | 4.11 | Active | inactive | Active | – | inactive | Active | inactive | 90 | Active |
| CO[C@H]1O[C@@H]2O[C@@]3(C)CC[C@H]4[C@H](C)CC[C@@H]([C@H]1C)[C@@]24OO3 | – | – | – | – | inactive | inactive | inactive | – | – | – | – |
| CC(=O)Oc1ccccc1C(=O)Nc1ncc([N+](=O)[O-])s1 | – | – | – | Active | – | – | – | – | – | – | – |
